This passage reports Activity and IC50 results from ChEMBL document CHEMBL4425094, “Novel Benzo[a]quinolizidine Analogs Induce Cancer Cell Death through Paraptosis and Apoptosis” (J Med Chem, 2016).

The test system of data set [1] is PC-3. Briefly: Induction of cytoplasmic vacuolation in human PC3 cells at 1 uM after 24 hrs by phase-contrast microscopic analysis. The class given is functional, cell-based. An outline of the steps: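 PC3 cells in RPMI 1640 with 10% FBS at 37 °C, 5% CO2, treated with 1 μM agent for 0−24 h; DMSO vehicle control. Vacuole appearance, size and number followed over time by phase-contrast microscopy at constant magnification.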

Data set [2] is described as follows: Toxicity in athymic Balb/c mouse assessed as body weight loss at 15 mg/kg, ip administered every 2 days for 18 days. The settings on record: in vivo. The data set is classed as organism-based. An outline of the steps: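 Male athymic BALB/c-nu mice bearing subcutaneous PC3M-luc-C6 xenografts, n = 5 per group. Dosing was 15 mg/kg i.p. every 2 days for 18 days versus placebo and docetaxel 15 mg/kg groups. Body weight was recorded over the treatment period.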

In data set [3] the test system is PC-3. Briefly: Induction of vacuolization in human PC3 cells in presence of AcT-D after 24 hrs by phase-contrast microscopic analysis. The data set is classed as functional, cell-based. In short, it runs like this:
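PC3 cells pretreated with 10 μM actinomycin D or 5 μM cycloheximide, then treated with agent for 24 h. Vacuolization imaged by phase-contrast microscopy; viability by MTT.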

Data set [4] deals with T1, Eukaryotic translation initiation factor 2-alpha kinase 3 (Homo sapiens) (UniProt Q9NZJ5).
T1 sequence (whole entry): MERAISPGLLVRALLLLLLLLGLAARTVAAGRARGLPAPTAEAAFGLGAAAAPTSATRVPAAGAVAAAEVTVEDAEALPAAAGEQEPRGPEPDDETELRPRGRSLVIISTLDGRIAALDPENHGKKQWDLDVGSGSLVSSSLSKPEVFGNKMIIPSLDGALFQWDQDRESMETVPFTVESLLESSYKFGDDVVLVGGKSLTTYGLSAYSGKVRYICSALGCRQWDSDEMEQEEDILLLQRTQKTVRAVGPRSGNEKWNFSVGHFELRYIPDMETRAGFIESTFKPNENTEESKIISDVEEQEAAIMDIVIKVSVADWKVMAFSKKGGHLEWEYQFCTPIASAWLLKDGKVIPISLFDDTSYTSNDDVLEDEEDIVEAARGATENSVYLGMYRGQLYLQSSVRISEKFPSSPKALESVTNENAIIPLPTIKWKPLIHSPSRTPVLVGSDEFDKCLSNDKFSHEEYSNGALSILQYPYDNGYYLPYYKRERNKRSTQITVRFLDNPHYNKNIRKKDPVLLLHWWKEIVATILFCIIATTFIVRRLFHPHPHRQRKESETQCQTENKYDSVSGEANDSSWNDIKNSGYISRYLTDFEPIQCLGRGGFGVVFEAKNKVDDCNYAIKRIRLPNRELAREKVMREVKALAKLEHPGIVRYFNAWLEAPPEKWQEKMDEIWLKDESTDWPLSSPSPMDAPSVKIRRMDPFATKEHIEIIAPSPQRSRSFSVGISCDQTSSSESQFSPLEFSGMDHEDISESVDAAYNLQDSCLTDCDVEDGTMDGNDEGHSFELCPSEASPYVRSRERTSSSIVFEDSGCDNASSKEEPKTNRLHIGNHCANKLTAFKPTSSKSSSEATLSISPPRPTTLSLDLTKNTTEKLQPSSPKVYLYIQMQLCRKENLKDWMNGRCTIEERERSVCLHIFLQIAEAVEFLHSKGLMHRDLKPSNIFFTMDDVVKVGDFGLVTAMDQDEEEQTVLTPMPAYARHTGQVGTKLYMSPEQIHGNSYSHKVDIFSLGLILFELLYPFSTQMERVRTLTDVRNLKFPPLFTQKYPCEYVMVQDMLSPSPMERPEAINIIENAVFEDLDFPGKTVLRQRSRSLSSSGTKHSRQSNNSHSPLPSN
The data set can be described thus: Activation of PERK phosphorylation in human PC3 cells assessed as eIF2alpha phosphorylation after 24 hrs by Western blot analysis. The class given is cell-based. In short, it runs like this: (§1)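 PC3 cells in RPMI 1640 with 10% FBS, treated with compound for timed intervals. DMSO vehicle control. Lysis in RIPA buffer, 40 μg protein per lane on SDS-PAGE, transfer to nitrocellulose. Primary antibodies overnight at 4 °C, HRP-secondary 45 min, ECL detection. GAPDH or β-actin used as loading control.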
Background: A western blot detects proteins with antibodies after separation by electrophoresis.

Data set [5] addresses T1, Eukaryotic translation initiation factor 2-alpha kinase 3 (Homo sapiens). Briefly: Activation of PERK phosphorylation in human PC3 cells after 24 hrs by Western blot analysis. The class given is cell-based. An outline of the steps: as §1
Data set [6] deals with PC-3. The data set can be described thus: Induction of autophagy in human PC3 cells assessed as increase in p62/SQSTM1 expression after 4 hrs by Western blot analysis. The data set is classed as functional, cell-based. In short, it runs like this:
as §1

A further data set relates to RWPE-1. The data set can be described thus: Cytotoxicity against human RWPE1 cells assessed as cell growth inhibition after 24 hrs by MTT assay. The data set is classed as cell-based. The settings on record: RWPE-1, 24 h. An outline of the steps:
(§2)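 Cells seeded 24 h in RPMI 1640 + 10% FBS. RWPE-1 was kept in K-SFM with bovine pituitary extract and EGF. Cells then exposed to compounds for 24 h at 37 °C, 5% CO2, with DMSO vehicle and docetaxel as positive control. MTT added for 4 h, absorbance read at 570 nm. Triplicate runs, IC50 reported as mean of three experiments.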
On the technique in general: Tetrazolium assays rely on reduction of a dye to a coloured formazan, in cell work by metabolically active cells.

The test system of data set [7] is PC-3. The data set can be described thus: Cytotoxicity in human PC3 cells assessed as reduction in cell viability incubated for 22 hrs after ER stress inhibitor 4-PBA exposure for 2 hrs by MTT assay. The class given is functional, cell-based. In short, it runs like this:
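PC3 cells pretreated 2 h with 4-PBA (100 μM), then compound added for a further 22 h. Viability measured by MTT. GRP78 assessed by Western blot, along with XBP1 mRNA splicing analysis. Morphology by phase contrast.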

Data set [8] concerns PC-3. The data set can be described thus: Induction of autophagy in human PC3 cells transfected with mRFP-GFP-LC3 assessed as pervacuolar distribution of LC3 at 1 uM after 8 hrs by fluorescence microscopic analysis. The class given is functional, cell-based. In short, it runs like this:
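PC3 cells transfected with an mRFP-GFP-LC3 reporter plasmid, then treated 8 h with 1 μM test agent or 0.5 μM rapamycin (autophagy inducer). Imaged by confocal fluorescence microscopy: yellow puncta (overlapping red/green) scored as autophagosomes, red-only puncta as autolysosomes, since GFP is quenched in acidic lysosomes.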

Data set [9] deals with PC-3. Briefly: Induction of autophagy in human PC3 cells assessed as vacuole formation at 1 uM after 24 hrs in presence of PI3K inhibitor 3-MA by phase-contrast microscopic analysis. The class given is functional, cell-based. In short, it runs like this:
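PC3 cells were pretreated with the autophagy inhibitor (3-MA or E64d), then exposed to 1 μM test agent for 24 h. Morphology was imaged by phase-contrast microscopy, and viability was read by MTT at 570 nm. Comparison was against agent-only cells.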

Data set [10] deals with PC-3. The data set can be described thus: Induction of apoptosis in human PC3 cells after 24 hrs by Annexin V-FITC/propidium iodide based flow cytometric analysis. The data set is classed as functional, cell-based. In short, it runs like this: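 PC3 cells exposed to 0.5, 1 or 2 μM for 24 h, then stained with Annexin V-FITC and PI and analyzed by FACSCalibur flow cytometry. Populations assigned as necrotic (Annexin V−/PI+), late apoptotic (double positive), normal (Annexin V−/PI−) and early apoptotic (Annexin V+/PI−). DMSO vehicle control.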
On the technique in general: Flow cytometry measures light scatter and fluorescence of single cells or particles in a stream.

For data set [11], the system named is PC-3. Briefly: Induction of endoplasmic reticulum derived cytoplasmic vacuole formation in human PC3 cells after 4 to 8 hrs by ER-tracker staining based fluorescence microscopy. The data set is classed as functional, cell-based. In short, it runs like this: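 PC3 cells incubated with vehicle or agent for 0, 4 or 8 h. They were then stained at 37 °C for 15 min with ER-Tracker (1:3000) plus 10 μg/mL Hoechst 33342, washed with PBS and imaged by fluorescence/confocal microscopy.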

Another data set has as its system K562. The data set can be described thus: Cytotoxicity against human K562 cells assessed as cell growth inhibition after 24 hrs by MTT assay. The settings on record: K562, 24 h. The data set is classed as functional, cell-based. An outline of the steps: as §2

Active and inactive are the calls of the source. No cut-off for these calls is given here.

One may read the IC50 as the midpoint of a concentration-inhibition curve. Regarding `Cc1cc(C)cc(COc2cc3c(cc2OCc2cc(C)cc(C)c2)[C@@H]2C[C@H](O)C[C@@H](C)N2CC3)c1` (racemic), the outcome (with PC-3 [1]; in data set [4]; in data set [5]; in the data set on PC-3 [8]; in the data set with PC-3 [11]) was Active. For the same compound, the Activity is 16.3 g in [2] and “Dose-dependent effect” with PC-3 [10]. Further, the outcome in the data set on PC-3 [3], in the data set on PC-3 [6], in the data set with PC-3 [7] and in the data set on PC-3 [9] was inactive. Also, the IC50 is 5.06 µM in the data set with RWPE-1 and 1.44 µM in the data set with K562.
